Experiment [1] deals with Plasmodium falciparum. The experiment is described as follows: Antimalarial activity against chloroquine-resistant Plasmodium falciparum W2. The experiment is classed as functional, organism-based.
The subject of experiment [2] is Plasmodium falciparum. The experiment is described as follows: Antimalarial activity against chloroquine-sensitive Plasmodium falciparum D6. The experiment is classed as functional, organism-based.
Experiment [3] can be described thus: Evaluated for the neurotoxicity against NB2a Neuroblastoma cells. The experiment is classed as functional, cell-based, Mus musculus. A digest of the protocol:
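Neurite outgrowth assay in NB2a neuroblastoma cells grown in high-glucose DMEM with 5% horse serum and 5% fetal calf serum, 37 °C, 5% CO2. Cells plated at 15 000 cells/mL. After 24 h, switched to serum-free medium with 0.5 mM dibutyryl cAMP plus drug at 10 and 0.1 µM for a further 24 h. Cells fixed in formaldehyde and stained with Coomassie. Average neurite length per cell measured by image analysis over 10 fields of about 20 cells; IC50 reported.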

The test system of experiment [4] is Mus musculus. The experiment is described as follows: Evaluated for the percentage of subcutaneously to Plasmodium berghei infected mice on days 3, 4, and 5 post infection. The experiment is classed as functional. A digest of the protocol:
(§1)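 Modified Thompson test. Five-week-old CD-1 mice infected ip on day 0 with drug-sensitive P. berghei KBG 173 trophozoites from a donor mouse at 60% parasitemia. Groups of five or seven mice dosed sc b.i.d. on days 3, 4 and 5 at 64 mg/kg/day. Parasitemia read on Giemsa-stained blood films on day 6, then weekly to day 60. Survival followed; mice alive and blood-film negative at day 60 counted as cured.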

Experiment [5] concerns Mus musculus. The experiment is described as follows: Evaluated for the survival of the mice when 128 mg/kg/day was administered orally to Plasmodium berghei infected mice on days 3, 4, and 5 post infection; 5/C(C=survival beyond 60 days). The experiment is classed as functional, organism-based. A digest of the protocol: (§2)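 Modified Thompson test. Five-week-old CD-1 mice infected ip on day 0 with drug-sensitive P. berghei KBG 173 trophozoites from a donor mouse at 60% parasitemia. Groups of five or seven mice dosed po b.i.d. on days 3, 4 and 5 at 128 mg/kg/day. Giemsa blood films taken on day 6, then weekly to day 60. Day of death recorded; mice alive and blood-film negative at day 60 counted as cured.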

For experiment [6], the system named is Mus musculus. The experiment is described as follows: Evaluated for the survival of the mice when 64 mg/kg/day was administered subcutaneously to Plasmodium berghei infected mice on days 3, 4, and 5 post infection; 7/C(C=survival beyond 60 days). The experiment is classed as functional, organism-based. A digest of the protocol:
as §1

In experiment [7] the test system is Mus musculus. Description: Evaluated for the survival of the mice when 64 mg/kg/day was administered subcutaneously to Plasmodium berghei infected mice on days 3, 4, and 5 post infection;1/9, 2/10, 1/18, 1/19. The experiment is classed as functional, organism-based. In a few lines: as §1
The subject of experiment [8] is Mus musculus. Description: Evaluated for the survival of the mice when 128 mg/kg/day was administered orally to Plasmodium berghei infected mice on days 3, 4, and 5 post infection; 1/15; 1/17; 1/18; 2/C(C=Survival beyond 60 days). The experiment is classed as functional, organism-based. A digest of the protocol:
as §2

Experiment [9] deals with Mus musculus. Description: Evaluated for the survival of the mice when 128 mg/kg/day was administered orally to Plasmodium berghei infected mice on days 3, 4, and 5 post infection.1/8, 2/16, 1/32, 3/C(C=survival beyond 60 days). The experiment is classed as functional, organism-based. A digest of the protocol:
as §2

The test system of experiment [10] is Mus musculus. The experiment is described as follows: Evaluated for the survival of the mice when 64 mg/kg/day was administered subcutaneously to Plasmodium berghei infected mice on days 3, 4, and 5 post infection;1/8, 2/9, 1/10, 1/13. The experiment is classed as functional, organism-based. A digest of the protocol: as §1
Experiment [11] has as its system Mus musculus. Description: Evaluated for the survival of the mice when 128 mg/kg/day was administered orally to Plasmodium berghei infected mice on days 3, 4, and 5 post infection;1/9 1/26 3/C(C=survival beyond 60 days). The experiment is classed as functional, organism-based. A digest of the protocol:
as §2

Experiment [12] has as its system Mus musculus. Description: Evaluated for the survival of the mice when 64 mg/kg/day was administered subcutaneously to Plasmodium berghei infected mice on days 3, 4, and 5 post infection;1/8, 1/9, 1/10, 1/12, 1/15. The experiment is classed as functional, organism-based. A digest of the protocol:
as §1

What is called IC50 is the concentration that gives 50% inhibition. Read a low IC50 as inhibition by little substance. With `CC1(C)CC(C)(C)CC2(C1)OOC1(CC(C)(C)CC(C)(C)C1)OO2`, the IC50 in the experiment on Plasmodium falciparum [1] was above 1000 nM; in the experiment with Plasmodium falciparum [2], above 1000 nM; in experiment [3] it was 3.6 nM.
As for `CCC[C@@H]1CCCCC12OOC1(CCCC[C@@H]1CCC)OO2` (stereo partly specified), the IC50 in the experiment on Plasmodium falciparum [1] amounted to 39 nM; in the experiment on Plasmodium falciparum [2] it was 84 nM.
On to `CC(C)C1CCC(C)C2(C1)OOC1(CC(C(C)C)CCC1C)OO2` (stereo unspecified), for which the IC50 in the experiment on Plasmodium falciparum [1] is 94 nM; in the experiment on Plasmodium falciparum [2] it was 140 nM; in experiment [3], 40 nM.
`CC1CC(C)CC2(C1)OOC1(CC(C)CC(C)C1)OO2` (stereo unspecified): the half-inhibitory concentration (IC50) in the experiment on Plasmodium falciparum [1] was 15 nM; in the experiment on Plasmodium falciparum [2], 30 nM; in experiment [3] it was 6.7 nM. In the experiment with Mus musculus [4], this compound had a Parasitemia of 82%.
For the compound `CCO[C@H]1O[C@@H]2O[C@@]3(C)CC[C@H]4[C@H](C)CC[C@@H]([C@H]1C)[C@@]24OO3` [ARTEMOTIL], the IC50 with Plasmodium falciparum [1] came to 1.4 nM; in the experiment on Plasmodium falciparum [2] it was 2.7 nM. Also, the Parasitemia in the experiment with Mus musculus [4] worked out at 0%. In addition, the “No. of mice dead/day died” value in the experiment on Mus musculus [5] and with Mus musculus [6] was “survival beyond 60 days” throughout.
Take `C[C@@H]1CC[C@H]2[C@@H](C)C(=O)O[C@@H]3O[C@@]4(C)CC[C@@H]1[C@]32OO4` [ARTEMISININ]: the half-inhibitory concentration (IC50) in the experiment with Plasmodium falciparum [1] is 7.3 nM; in the experiment on Plasmodium falciparum [2], 8.4 nM.
Consider `CC1CC(C)(C)CCC12OOC1(CCC(C)(C)CC1C)OO2` (stereo unspecified), for which the figures for the IC50 (with Plasmodium falciparum [1]; in the experiment with Plasmodium falciparum [2]; in experiment [3]) were above 1000 nM, above 1000 nM and 1.4 nM, respectively.
Regarding `CC1CCC2(CC1C)OOC1(CCC(C)C(C)C1)OO2` (stereo unspecified), the IC50 in the experiment on Plasmodium falciparum [1] stood at 10 nM; in the experiment with Plasmodium falciparum [2], 12 nM; in [3] it was 4.4 nM. Moreover, the Parasitemia with Mus musculus [4] was found to be 14%. Besides, the “No. of mice dead/day died” value in the experiment with Mus musculus [7] and in the experiment on Mus musculus [8] was “Survival beyond 60 days” each time.
As for `CC1(C)CCC2(CC1)OOC1(CCC(C)(C)CC1)OO2`, the IC50 is above 1000 nM with Plasmodium falciparum [1], above 1000 nM in the experiment on Plasmodium falciparum [2] and 2 nM in [3].
As for `C[C@@H]1CCCCC12OOC1(CCCC[C@@H]1C)OO2` (stereo partly specified) [WR-148999], the half-inhibitory concentration (IC50) with Plasmodium falciparum [1] came out at 32 nM; with Plasmodium falciparum [2] it was 55 nM; in experiment [3], 8.4 nM. In the experiment with Mus musculus [4], this compound displayed a Parasitemia of 11%.
For `CC1CCCC2(OOC3(CCCC(C)C3C)OO2)C1C` (stereo unspecified), the concentration for half-maximal inhibition (IC50) is 43 nM in the experiment on Plasmodium falciparum [1] and 50 nM with Plasmodium falciparum [2]. Moreover, the Parasitemia with Mus musculus [4] came out at 3%.
Consider `CC1CCC2(OOC3(CCC(C)CC3C)OO2)C(C)C1` (stereo unspecified), for which the figures for the IC50 (in the experiment with Plasmodium falciparum [1]; in the experiment on Plasmodium falciparum [2]; in [3]) were 49 nM, 110 nM and above 1 nM, respectively.
For `CC1CCCC2(C1)OOC1(CCCC(C)C1)OO2` (stereo unspecified), the values for the IC50 (with Plasmodium falciparum [1]; in the experiment with Plasmodium falciparum [2]; in experiment [3]) were 51 nM, 76 nM and 16 nM, respectively.
On to `CC1CCC(C(C)C)C2(C1)OOC1(CC(C)CCC1C(C)C)OO2` (stereo unspecified), for which the IC50 is 37 nM in the experiment with Plasmodium falciparum [1], 47 nM with Plasmodium falciparum [2] and 37 nM in experiment [3]. Moreover, the “No. of mice dead/day died” value in the experiment with Mus musculus [9] and with Mus musculus [10] was “survival beyond 60 days” each time. In the experiment on Mus musculus [4], this compound showed a Parasitemia of 7%.
On to `CC1CCC(C)C2(C1)OOC1(CC(C)CCC1C)OO2` (stereo unspecified), for which the IC50 with Plasmodium falciparum [1] was 19 nM; in the experiment with Plasmodium falciparum [2] it was 15 nM; in experiment [3] it was 17 nM. Also, the “No. of mice dead/day died” value in the experiment on Mus musculus [11] and in the experiment with Mus musculus [12] was “survival beyond 60 days” each time. For the same compound, the Parasitemia with Mus musculus [4] is 13%.
On to `CC(C)(C)C1CCC2(CC1)OOC1(CCC(C(C)(C)C)CC1)OO2` (stereo unspecified), for which the results for the 50% inhibitory concentration (IC50) (in the experiment with Plasmodium falciparum [1]; in the experiment with Plasmodium falciparum [2]; in experiment [3]) were 100 nM, 200 nM and 2.8 nM, respectively.
Regarding `CC[C@@H]1CCCCC12OOC1(CCCC[C@@H]1CC)OO2` (stereo partly specified), the IC50 in the experiment on Plasmodium falciparum [1] turned out to be 19 nM; in the experiment with Plasmodium falciparum [2], 23 nM; in experiment [3] it was 9.3 nM. In the experiment with Mus musculus [4], the Parasitemia stood at 28%.
`CC(C)(C)[C@H]1CCCCC12OOC1(CCCC[C@H]1C(C)(C)C)OO2` (stereo partly specified): the half-maximal inhibitory concentration (IC50) in the experiment on Plasmodium falciparum [1] is 160 nM; in the experiment on Plasmodium falciparum [2], above 300 nM; in experiment [3] it was 3.4 nM.
On to `CC1CCC2(CC1)OOC1(CCC(C)CC1)OO2` (stereo unspecified), for which the half-maximal inhibitory concentration (IC50) was determined as 21 nM in the experiment with Plasmodium falciparum [1], 23 nM with Plasmodium falciparum [2] and 1.1 nM in [3]. The compound also showed a Parasitemia in the experiment on Mus musculus [4] of 22%.
`CO[C@H]1O[C@@H]2O[C@@]3(C)CC[C@H]4[C@H](C)CC[C@@H]([C@H]1C)[C@@]24OO3` [ARTEMETHER]: in [3], the IC50 turned out to be 351 nM.

These data come from ChEMBL document CHEMBL1133466, “Synthesis and antimalarial activity of sixteen dispiro-1,2,4, 5-tetraoxanes: alkyl-substituted 7,8,15,16-tetraoxadispiro[5.2.5. 2]hexadecanes” (J Med Chem, 2000).
